Experimental data of several laboratories.
Protocols differ between the studies behind these lines.
Cell line: A498
Observed: cell growth or viability

| Compound | method | tested at | time | quantity | result |
| --- | --- | --- | --- | --- | --- |
| COc1ccc(C(=O)/C=C/c2ccc3ccccc3c2)cc1S(N)(=O)=O | SRB |  | 48 h | GI50 | 14500 nM |
| COc1cc(Nc2nccc(-c3cnn4nc(OC)ccc34)n2)cc(C(F)(F)F)c1 | ATP luminescence |  |  | IC50 | 430 nM |
| COc1ccc(C(=O)/C=C/c2cccc3ccccc23)cc1S(N)(=O)=O | SRB | 10 µM |  | inhibition | -7% |
| COc1cccc(Oc2ccccc2NC(=O)CNC(=O)c2cccc3ccccc23)c1 | SRB |  | 48 h | GI50 | 115 nM |
| S=C([S][Au-][P+](CCCCCC[P+]([Au-][S]C(=S)n1cccn1)(c1ccccc1)c1ccccc1)(c1ccccc1)c1ccccc1)n1cccn1 |  |  |  | GI50 | 1010 nM |
| COc1cc(-c2ccc(-c3ccc(C(=N)N)nc3)s2)cc(OC)c1OC |  |  |  | GI50 | 4910 nM |
| Cc1cc(C)n(C(=S)[S][Au][PH](CCCCCC[PH]([Au][S]C(=S)n2nc(C)cc2C)(c2ccccc2)c2ccccc2)(c2ccccc2)c2ccccc2)n1 |  |  |  | GI50 | 384 nM |
| CCC(=O)Nc1cc(Nc2cc(NC3CC3)n3ncc(C#N)c3n2)ccc1C | ATP luminescence |  | 72 h | IC50 | 1800 nM |
| CC(C)C[C@H](NC(=O)[C@H](Cc1ccccc1)NC(=O)c1cnccn1)B(O)O | ATP luminescence |  |  | IC50 | 7.7 nM |
